IDH1 R132H inh – inhibitors of IDH1 R132H reductase, primary screen, biochemical, plate reader, single point. inhibition, % at 10 µM. diaphorase/resazurin fluorescence, 60 min. Isocitrate dehydrogenase [NADP] cytoplasmic (Homo sapiens), O75874. 70,000 tested, 0.18% active. AID 624101, 2012; in the data active = inhibition above about 34%; inconclusive = no clear call, values can overlap the other calls; inactive = below about 11%;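 also: 0% = DMSO and 100% = no enzyme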
Pf Dd2 inh – P. falciparum Dd2 growth inhibitors, primary screen, SYBR Green fluorescence, single dose replicates. 94,000 tested, 2.3% active. 72 h; hits give low values. activity change, % at 10 µM; in the data active = activity change below about -80%; inconclusive = no clear call, values can overlap the other calls
GASC1 inh – inhibitors of GASC-1 (KDM4C) histone demethylase, primary screen, biochemical, single concentration HTS; GST-KDM4C 2-372, H3K9me3 peptide, LANCE TR-FRET; inhibition, % at 12.5 µM; 96,000 tested, 0.15% active; AID 720574, 2013;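 active = mean replicate inhibition above about 25%, with at least 55% of replicates also reaching it, limit read from the data, passing the limit was not always enough; inconclusive = only one of those two conditions met; inactive = neither condition met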
Target sequence (Q9H3R0 2-372 limits assumed): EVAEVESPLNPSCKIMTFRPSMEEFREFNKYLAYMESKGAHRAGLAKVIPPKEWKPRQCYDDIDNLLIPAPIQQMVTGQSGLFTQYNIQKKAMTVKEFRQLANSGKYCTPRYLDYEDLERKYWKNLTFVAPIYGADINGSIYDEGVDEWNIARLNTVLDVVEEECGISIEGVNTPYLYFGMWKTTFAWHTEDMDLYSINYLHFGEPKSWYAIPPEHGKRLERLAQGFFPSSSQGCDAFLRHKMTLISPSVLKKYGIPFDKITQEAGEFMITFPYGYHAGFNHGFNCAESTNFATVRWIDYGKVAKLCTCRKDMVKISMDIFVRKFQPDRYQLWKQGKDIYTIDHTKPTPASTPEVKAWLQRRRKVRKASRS
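System – N-terminal GST-fused human GASC-1 (KDM4C) fragment, residues 2-372 · Input – enzyme final amount 10 nM · Technique – LANCE TR-FRET, Eu antibody, ULight-streptavidin, EDTA, ex 340 nm, em 618/671 nm · Medium – HEPES buffer, pH 7.5, plus ascorbate · Incubation – enzyme reaction 30 min, then detection 60 min, both room temperature · Reagent – H3K9me3 peptide with Fe(II)/2OG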
T cruzi growth-1 – T. cruzi intracellular proliferation inhibitors, primary screen, cell-based, beta-gal Tulahuen parasites, NIH3T3 host, luminescence; T. cruzi beta-gal in NIH3T3, GalScreen luminescence, 90 h; inhibition, % at 8.34 µM; 77,000 tested, 5.9% active;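 active = mean inhibition above about 93%, with at least 55% of replicates each passing it, limit read from the data, passing the limit was not always enough; inconclusive = only one of those two conditions holds; inactive = neither condition holds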
T cruzi growth-2 – T. cruzi intracellular proliferation inhibitors, confirmation, cell-based, NIH3T3 host, beta-gal parasite, luminescence, cherry-pick; shares compounds with T cruzi growth-1; T. cruzi beta-gal in NIH3T3, GalScreen luminescence, 90 h; inhibition, % at 8.35 µM; 5,600 tested, 72% active;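 active = mean replicate inhibition above about 95% and at least 55% of replicates individually reaching it, limit read from the data; inconclusive = only one of the two criteria is met; inactive = neither criterion is met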
T cruzi growth-3 – inhibitors of intracellular T. cruzi replication, confirmation, NIH3T3 host cells, beta-gal parasites, cherry-pick, set 2. shares compounds with T cruzi growth-1. T. cruzi beta-gal in NIH3T3, GalScreen luminescence, 90 h. inhibition, % at 2.09 µM. 5,600 tested, 21% active. AID 651740, 2012;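 active = mean inhibition above about 95%, with at least 55% of replicates also reaching it, limit read from the data; inconclusive = meets just one of the two conditions; inactive = meets neither condition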;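 also: plate controls were neutral control median for no effect and positive control median for full effect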
3T3 cytotox – cytotoxicity in mouse NIH/3T3 fibroblasts, confirmation, cytotoxicity control for T. cruzi proliferation inhibitor project, cell-based, cherry-pick, single point; shares compounds with T cruzi growth-1; NIH/3T3 viability, CellTiter-Glo ATP luminescence, 90 h; cytotoxicity (signal decrease), % at 8.35 µM; 5,600 tested, 14% active; AID 651742, 2012;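 active = mean signal decrease across replicates above about 35% based on untreated-well scatter, with enough replicates individually passing, limit read from the data; inconclusive = no rule stated though some were filed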;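 also: 0% = median of neutral control wells and 100% = median of positive control wells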
3T3 cytotox 2 – NIH/3T3 fibroblast cytotoxicity, confirmation, cytotoxicity control, cell-based, cherry-pick, single point, set 2; shares compounds with T cruzi growth-1; NIH/3T3 viability, CellTiter-Glo ATP luminescence, 90 h; inhibition, % at 24.9 µM; 5,600 tested, 56% active;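 active = mean loss of cell viability signal at or above a set limit, and enough replicates individually reaching it; inconclusive = meets only the mean limit or only the replicate share; inactive = meets neither condition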;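 also: 0% = median of neutral control wells and 100% = median of positive control wells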
* = called active by the depositor; ? = inconclusive; . = not tested or not shown; + = active, no number; ! = not active in a repeat. An excerpt weighted towards active compounds, which were near 5.9% of everything screened.

SMILES	IDH1 R132H inh	Pf Dd2 inh	GASC1 inh	T cruzi growth-1	T cruzi growth-2	T cruzi growth-3	3T3 cytotox	3T3 cytotox 2
C/C=C/c1ccc([C@@H]2[C@@H](CNC(=O)CC3CC3)N(C(C)=O)[C@H]2CO)cc1	.	4	-1	27	.	.	.	.
CCCN(C)C[C@@H]1OCCCC[C@@H](C)Oc2ccc(NC(=O)Nc3ccc(C(F)(F)F)cc3)cc2C(=O)N([C@H](C)CO)C[C@@H]1C	.	-74	-2	100*	107*	86	26	39*
Cc1ccc(S(=O)(=O)Nc2ccc(Br)cc2CNc2nc3ccccc3n2C)cc1	0	.	.	.	.	.	.	.
N#Cc1ccc(-c2ccc3c(c2)[C@@H]2[C@@H](CCN2C(=O)C2CC2)[C@H](CO)N3)cc1	.	15	-1	97*	106*	83	-2	15
CC(C)(C)[S@](=O)N1Cc2cc(C(=O)NCc3ccc4c(c3)OCO4)nc(-c3cccc(-c4cccnc4)c3)c2[C@@H]1CCO	-1	-56	1	95	.	.	.	.
Nc1ncnc(NCCN2CCOCC2)c1[N+](=O)[O-]	1	.	.	.	.	.	.	.
CC(C)CC#Cc1ccc([C@H]2[C@@H](CO)N3CCCCN(C(=O)NC4CCCC4)C[C@@H]23)cc1	.	2	0	118*	110*	79	19	104*
O=C(Nc1cccc(F)c1)N1CCCCN2[C@H](CO)[C@H](c3ccc(-c4ccncc4)cc3)[C@H]2C1	.	-65	-1	105*	112*	54	1	53*
Cn1cnc(S(=O)(=O)N2CCCCN3[C@@H](CO)[C@@H](c4ccc(-c5ccccc5)cc4)[C@@H]3C2)c1	.	24	2	114*	5	-12	-15	40*
COc1ccc(S(=O)(=O)N(C)C[C@H]2OCCCC[C@H](C)Oc3ccc(N(C)C)cc3C(=O)N([C@H](C)CO)C[C@@H]2C)cc1	1	-88*	2	102*!	51	21	-25	-14
C[C@H](CO)N1C[C@H](C)[C@H](CN(C)C(=O)Nc2ccc(C(F)(F)F)cc2)OCCCC[C@H](C)Oc2ccc(NC(=O)Nc3ccc(F)cc3)cc2C1=O	3	59	0	?	.	.	.	.
C[C@H](CO)N1C[C@H](C)[C@@H](CN(C)Cc2ccc(Cl)c(Cl)c2)Oc2c(NC(=O)c3nc4ccccc4s3)cccc2C1=O	-2	-39	1	102*	99*	87	-8	3
C[C@@H]1CCCCO[C@@H](CN(C)C(=O)Nc2ccc(F)cc2)[C@@H](C)CN([C@H](C)CO)C(=O)c2cc(NC(=O)Nc3cccc4ccccc34)ccc2O1	1	11	-1	103*	89	18	4	15
COC(=O)c1cc(NC(=S)NCc2cccnc2)cc(C(=O)OC)c1	0	.	.	.	.	.	.	.
CCNC(=O)[C@@H]1[C@@H](CO)[C@@H]2Cn3c(cccc3=O)[C@@H]2N1CC1CCCCC1	.	.	3	+	-27	-24	-4	-8
C[C@@H]1CN([C@H](C)CO)C(=O)c2cc(NC(=O)c3ccccc3)ccc2O[C@@H](C)CCCCO[C@H]1CN(C)C(=O)Nc1ccc(F)cc1	.	-45	0	70	.	.	.	.
O=C(c1ccc(F)cc1)N1CCCCN2[C@@H](CO)[C@H](c3ccc(-c4ccc(F)cc4)cc3)[C@@H]2C1	.	2	.	104*	89	19	44*	106*
CC(C)CC#Cc1ccc2c(c1)O[C@@H](CN(C)C(=O)C1CCCCC1)[C@H](C)CN([C@@H](C)CO)S2(=O)=O	.	-75	0	122*	104*	104*	19	105*
Cn1c(Cc2ccccc2)nnc1Sc1ccc([N+](=O)[O-])cc1C(=O)N1CCOCC1	0	.	.	.	.	.	.	.
C[C@H]1CN([C@@H](C)CO)C(=O)c2cc(C#Cc3cccc(F)c3)cnc2O[C@@H]1CN(C)C(=O)C1CCCCC1	.	-89*	-4	114*	113*	66	5	76*
C[C@@H]1CN([C@@H](C)CO)S(=O)(=O)c2ccc(-c3ccccc3)cc2O[C@H]1CN(C)Cc1ccccc1	3	-66	1	84	.	.	.	.
C[C@@H]1CN([C@H](C)CO)S(=O)(=O)c2ccc(C#CC3CCCCC3)cc2O[C@H]1CN(C)C	0	-59	-2	84	.	.	.	.
C[C@H](O)C#Cc1ccc([C@@H]2[C@@H](CO)N3CCCCN(C(=O)c4ccc5c(c4)OCO5)C[C@@H]23)cc1	.	4	11	97*	105*	32	31	44*
O=C(c1cccc(F)c1)N1CCCCN2[C@@H](CO)[C@@H](c3ccc(-c4ccncc4)cc3)[C@@H]2C1	.	8	-1	82	.	.	.	.
CC(C)CC#Cc1ccc([C@H]2[C@H](CO)N3CCCCN(C(=O)NC4CCCC4)C[C@@H]23)cc1	.	-35	-2	113*	93	87	43*	103*
SMILES	IDH1 R132H inh	Pf Dd2 inh	GASC1 inh	T cruzi growth-1	T cruzi growth-2	T cruzi growth-3	3T3 cytotox	3T3 cytotox 2
CN1c2ccc(-c3ccccc3)cc2[C@@H]2[C@@H](CCN2C(=O)c2ccccn2)[C@H]1CO	.	13	13	105*	102*	43	13	21
O=C(COc1ccc2c(-c3ccccc3)cc(=O)oc2c1)c1ccccc1	0	.	.	.	.	.	.	.
C[C@@H]1CN([C@@H](C)CO)C(=O)c2cc(C#Cc3ccccc3)cnc2O[C@@H]1CN(C)S(=O)(=O)c1ccccc1F	.	-53	.	52	.	.	.	.
C[C@@H]1CN([C@H](C)CO)S(=O)(=O)c2ccc(C#Cc3ccc(F)cc3)cc2O[C@H]1CN(C)S(C)(=O)=O	0	-72	-3	97*	98*	38	?	55*
C[C@H]1CN([C@@H](C)CO)S(=O)(=O)c2ccc(C#CC3CCCCC3)cc2O[C@@H]1CN(C)C	-1	-48	-3	109*	109*	81	18	104*
O=C(CC1CC1)N1CC[C@@H]2[C@H](CO)Nc3ccc(-c4cccc(F)c4)cc3[C@@H]21	.	-14	0	4	.	.	.	.
Cc1ccc(-c2noc(CN(C(C)C)S(=O)(=O)c3ccccc3)n2)cc1	0	.	.	.	.	.	.	.

Assay outcomes as filed in PubChem BioAssay.
